Source: PubChem BioAssay (several laboratories)
Shown are actives, neighbours in structure and some others; about 1.6% of the full set was active somewhere.
RAD54 inh: inhibitors of human RAD54 branch migration. Q92698. inhibition, % at 10.4 µM. hit rate 0.14% among 360,000. RAD54 Holliday junction branch migration, FAM/BHQ fluorescence;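 active means mean normalized replicate activity at least 40 and at least half of replicates scoring 40 or more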;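 further: 0% = median of neutral control wells and 100% = median of positive control wells; inhibitors cause a drop in the FAM fluorescence signal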
FID counter: displaces DNA intercalator in HCV helicase counter-screen | AID 1845 | DNA fluorescent intercalator displacement, fluorescence | inhibition, % at 7.9 µM | hit rate 0.17% among 290,000; in the data active means inhibition above about 37%;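 further: 0% = vehicle and 100% = reference compound; higher means more ethidium bromide displaced from hairpin DNA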
Neddylation inh: blocks human cullin neddylation. TR-FRET cullin neddylation, biochemical. calls only at 25 µM. hit rate 0.58% among 360,000. AID 651699; in the data active means inhibition above about 36%
Target sequence (P61081 whole entry, looked up): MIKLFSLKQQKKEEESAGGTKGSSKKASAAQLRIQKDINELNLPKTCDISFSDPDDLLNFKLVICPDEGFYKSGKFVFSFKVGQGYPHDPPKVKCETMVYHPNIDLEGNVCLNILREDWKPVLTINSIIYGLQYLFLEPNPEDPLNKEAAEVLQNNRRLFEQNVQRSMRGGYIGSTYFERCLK
Target sequence (Q13564 whole entry, looked up): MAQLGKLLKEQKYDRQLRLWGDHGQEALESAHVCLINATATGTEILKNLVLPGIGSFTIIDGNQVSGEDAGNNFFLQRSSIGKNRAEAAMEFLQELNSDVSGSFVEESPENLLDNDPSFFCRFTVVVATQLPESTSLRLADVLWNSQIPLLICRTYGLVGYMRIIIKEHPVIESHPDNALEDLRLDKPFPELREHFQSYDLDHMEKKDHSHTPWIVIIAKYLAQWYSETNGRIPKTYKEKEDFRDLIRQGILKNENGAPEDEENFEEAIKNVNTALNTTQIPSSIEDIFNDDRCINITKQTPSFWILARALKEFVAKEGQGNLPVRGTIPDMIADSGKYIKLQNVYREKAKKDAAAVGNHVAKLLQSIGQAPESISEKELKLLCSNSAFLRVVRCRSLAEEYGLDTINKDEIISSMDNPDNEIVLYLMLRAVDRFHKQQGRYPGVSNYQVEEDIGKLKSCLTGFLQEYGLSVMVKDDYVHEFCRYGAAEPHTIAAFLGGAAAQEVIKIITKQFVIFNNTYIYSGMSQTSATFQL
UBC13 polyUb: blocks human UBC13 polyubiquitin chain formation; P61088; TR-FRET; inhibition, % at 20 µM; hit rate 0.47% among 330,000; AID 485273; in the data active means inhibition above about 45%, passing the limit was not always enough
Apaf1 inhib: blocks human Apaf-1 apoptosome activity; O14727; reconstituted apoptosome caspase-3 activity, DEVD-Rh110 fluorescence; inhibition, % at 20 µM; hit rate 0.71% among 330,000; AID 489030; active means inhibition of at least 40% at 20 µM;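 further: plate controls were DMSO wells for no effect and DEVD-CHO caspase inhibitor wells for full effect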
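System: reconstituted apoptosome with Apaf-1, cytochrome c, caspase-9, procaspase-3, dATP; Signal: Rh110 fluorescence intensity; Schedule: 30 min compound preincubation, 50 min activation, room temperature; Reagent: cytochrome c trigger plus (Z-DEVD)2-Rh110 caspase-3 substrate.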
RAD52 inh: inhibitors of human RAD52 DNA annealing | recombinant RAD52 DNA annealing, FRET fluorescence | hit rate 0.46% among 360,000 | AID 651710 | inhibition, % at 18.7 µM;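 active means every replicate showing at least 50% inhibition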
Neddyl conf: confirmation of human cullin neddylation inhibitors | shares compounds with Neddylation inh | TR-FRET cullin neddylation biochemical assay | calls only at 25 µM | hit rate 13% among 1,800; in the data active means inhibition above about 40%;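 further: neddylation substrate is the cullin 1 ring ligase complex with SKP2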
Starred values were filed as active, the others as inactive; i = inactive; nt = not tested or not shown; + = active, no number; ! = a repeat was not active.

SMILES | RAD54 inh | FID counter | Neddylation inh | UBC13 polyUb | Apaf1 inhib | RAD52 inh | Neddyl conf
O=S(=O)(Nc1nc2ccccc2nc1Nc1ccc2c(c1)OCO2)c1ccc(F)cc1 | 7.8 | -0.1 | + | -13.6 | 4.0 | nt | i
N#Cc1cc2cc3c(cc2nc1SCC(=O)N1CCOCC1)OCO3 | 5.2 | -13.2 | i | 12.0 | 0.9 | -35.0 | nt
O=C(CN1c2cccc3cccc(c23)S1(=O)=O)Nc1ccc(F)c(F)c1F | 0.3 | nt | + | 1.1 | 7.7 | -3.8 | i
O=C(Oc1ccc(/C=N/NC(=O)c2ccccc2O)cc1)c1ccccc1 | 0.5 | -9.7 | + | -1.0 | -2.2 | nt | i
COc1ccc(NC(=O)c2c[nH]c(=O)n(-c3ccc(C)c(C)c3)c2=O)c(OC)c1 | 4.9 | nt | + | nt | nt | -2.1 | i
O=C(Nc1cc(F)ccc1F)N1CC(=O)N2[C@@H](CO)[C@H](c3ccc(C#CC4CCCC4)cc3)[C@@H]2C1 | nt | nt | nt | nt | nt | -4.3 | nt
Cc1ccn2cc(-c3cccc(NS(C)(=O)=O)c3)nc2c1 | nt | -2.0 | + | 9.2 | 6.6 | -8.1 | i
O=C(c1ccc2c(c1)OCO2)N1CC(=O)N2[C@H](C1)[C@H](c1ccc(C#Cc3ccccc3)cc1)[C@@H]2CO | nt | nt | nt | nt | nt | 12.8 | nt
CCOC(=O)CNC(=O)c1sc(NC(=O)c2ccccc2F)nc1C | -5.2 | -2.4 | + | 5.8 | -2.6 | -18.9 | +
Cc1cccc(C(=O)Oc2ccc(/C=N/NC(=O)c3cc(O)cc(O)c3)cc2)c1 | 11.3 | -31.0 | i | 5.9 | 22.9 | -11.9 | nt
O=C(Nc1cccc(C(=O)NC2CC2)c1)c1ccccc1 | -2.8 | nt | i | nt | nt | 13.0 | nt
O=C(Cc1ccccn1)N[C@H]1C=C[C@@H](CC(=O)N2CCCCC2)O[C@@H]1CO | -8.2 | nt | nt | nt | nt | 4.3 | nt
O=C(O)c1cccc(N2CCCC2)c1 | -21.5 | -1.7 | + | 11.3 | -3.4 | nt | nt
COc1ccc(NC(=O)N2CCCCN3[C@@H](CO)[C@@H](c4ccc(-c5ccccc5F)cc4)[C@@H]3C2)cc1 | 19.7 | nt | nt | nt | nt | 64.6* | nt
Cc1noc(C)c1C(=O)Nc1nc2ccc(S(C)(=O)=O)cc2s1 | -10.9 | -9.8 | i | -3.5 | 8.1 | -6.2 | nt
COCCCNC(=O)CCc1c(C)nc2c(c(C)nn2-c2ccccc2)c1C | -5.5 | -37.6 | nt | -0.6 | 2.4 | -3.3 | nt
Cc1ccc(C(=O)N/C(=C/c2ccc(-c3ccc(Br)cc3)o2)C(=O)NC2CCS(=O)(=O)C2)cc1 (stereo not drawn) | 2.9 | -7.1 | + | 8.2 | 4.1 | -6.9 | i
CC(/C=C1\SC(=S)N(CCCC(=O)Nc2ccc(C(=O)O)c(O)c2)C1=O)=C\c1ccccc1 | nt | 38.5* | nt | nt | nt | nt | nt
CCOCCCn1cnc2c3cc(F)ccc3n(C)c2c1=O | 3.7 | -14.2 | i | 15.5 | -8.2 | -12.5 | nt
C[C@@H](O)C#Cc1cnc2c(c1)C(=O)N([C@@H](C)CO)C[C@H](C)[C@@H](CN(C)Cc1cccc(C(=O)O)c1)O2 | -1.3 | nt | nt | nt | nt | -17.0 | nt
Cc1cccn2c(=O)c(C=Nc3ccccc3)c(NCCO)nc12 | 2.0 | 2.3 | + | 3.4 | -11.5 | -17.2 | i
O=S(=O)(c1ccc(F)cc1)N1CCCCN2[C@H](CO)[C@@H](c3ccc(-c4ccccc4F)cc3)[C@H]2C1 | 0.4 | nt | nt | nt | nt | 56.5* | nt
Cc1ccc(S(=O)(=O)Nc2c(NC3CCCCC3)c3ccccc3oc2=O)cc1 | -2.1 | -30.2 | i | 3.6 | 13.1 | 15.9 | nt
CO[C@H]1CN(C)C(=O)c2ccc(NC(=O)C3CCCCC3)cc2OC[C@@H](C)N(C)C[C@H]1C | 9.3 | nt | nt | nt | nt | -8.1 | nt
O=C(Nc1cc2c3c(c1)C1CCCC1CN3CC1CCCC21)c1ccccc1 (stereo not drawn) | 50.2* | 1.8 | + | 9.3 | 38.3 | nt | i
SMILES | RAD54 inh | FID counter | Neddylation inh | UBC13 polyUb | Apaf1 inhib | RAD52 inh | Neddyl conf
CC(C)(C)[S@@](=O)N1Cc2cc(C(=O)NCc3ccccc3F)nc(-c3cccc(-c4cncnc4)c3)c2[C@H]1CCO | 3.9 | nt | nt | nt | nt | -23.9 | nt
CSc1nc(N)c2c3c(sc2n1)CN(C)CC3 | 24.5 | -1.8 | + | -0.2 | 0.9 | 16.2 | i
COc1ccc(-c2cn[nH]c2-c2ccc(OCc3ccc(F)cc3)cc2O)cc1OC | -6.4 | -11.9 | i | 6.5 | -2.2 | -0.9 | nt
COc1ccc2nc(NC(=O)c3c(C)noc3C)sc2c1 | 6.3 | nt | + | 8.0 | 4.7 | 1.2 | i
C[C@@H]1CN([C@H](C)CO)C(=O)c2cc(-c3ccncc3)cnc2O[C@@H]1CN(C)C(=O)C1CCCCC1 | nt | nt | nt | nt | nt | 14.8 | nt
C=CC[C@@]1(C(=O)NCCCOC)N=C(c2ccc(OCCCO)cc2)O[C@@H]1c1ccccc1 | -8.2 | nt | nt | nt | nt | 8.6 | nt
COC(=O)CSc1ccc2c(N)c(C(=O)OC)sc2c1 | 1.8 | 5.2 | + | 1.2 | 0.9 | nt | +
COC(=O)C(C(C)C)N1CCc2c(C)nc3c(C#N)cnn3c21 (stereo not drawn) | nt | -15.1 | + | 20.4 | -15.0 | 5.5 | +
COc1ccc(-c2ccc(C3[C@@H]4CN(S(=O)(=O)c5cccc(C)c5)C[C@H]3N4)cc2)cc1 (stereo partly drawn) | nt | nt | nt | nt | nt | 70.7*! | nt
O=C(C[C@@H]1CC[C@H]2[C@@H](COC[C@@H](O)CN2S(=O)(=O)c2ccc(F)cc2)O1)N[C@H]1CCN(Cc2ccccc2)C1 | 3.2 | nt | nt | nt | nt | -4.4 | nt
CN(C)CC(=O)N1CCCCN2[C@H](CO)[C@@H](c3ccc(-c4cccnc4)cc3)[C@@H]2C1 | 11.2 | nt | nt | nt | nt | 11.1 | nt
C[C@@H]1CN([C@@H](C)CO)C(=O)c2cc(NC(=O)Nc3ccc(C(F)(F)F)cc3)ccc2O[C@@H]1CN(C)C(=O)Nc1ccc(C(F)(F)F)cc1 | 2.8 | nt | nt | nt | nt | 10.0 | nt
CCOc1ccc(NCc2cccn2-c2nnc(N3CCC(C(=O)NCCCN4CCCCC4CC)CC3)s2)cc1 (stereo not drawn) | 24.6 | 40.3* | i | 21.9 | 25.1 | 32.8 | nt
CCOc1ccccc1C(=O)Nc1cc2c(cc1N1CCCC1)n(CC)c(=O)n2CC | 3.3 | -45.9 | + | 9.2 | 27.9 | 6.2 | i
COc1cccc(-c2c[nH]c(=O)[nH]c2=O)c1 | 2.6 | 0.9 | i | -0.1 | -2.6 | -7.8 | nt
COc1ccc(/C=C/C(=O)NC(=S)NNC(=O)c2cc(OC)c(OC)c(OC)c2)cc1 | 6.9 | -24.2 | + | -39.8 | -0.4 | -15.9 | i
COc1cc2oc(=O)cc(CN3CCCCC3)c2cc1Cl | -2.0 | nt | + | nt | nt | -10.2 | i
C[C@@H]1CN([C@H](C)CO)C(=O)c2cc(NC(=O)CCCCCC(=O)Nc3ccccc3N)ccc2O[C@@H]1CN(C)Cc1ccc(C(F)(F)F)cc1 | nt | nt | nt | nt | nt | -6.5 | nt
O=C(CSc1nnc2ccc(-c3ccc(F)cc3)nn12)NCC1CCCO1 (stereo not drawn) | nt | nt | + | 5.5 | 1.9 | -8.7 | nt
CN(C)c1cccc(C(=O)NCCCSc2ccccc2)c1 | 7.7 | -30.2 | + | 10.2 | 12.5 | -3.7 | nt
Cc1cccc(S(=O)(=O)N[C@H]2CC[C@@H](CCn3cc(-c4ccccn4)nn3)O[C@@H]2CO)c1 | 8.9 | nt | nt | nt | nt | 2.8 | nt
CC(=O)c1ccc(-c2ccc(C(=O)NCC(c3ccc(F)cc3)N3CCOCC3)o2)cc1 (stereo not drawn) | 7.3 | nt | + | 1.4 | 1.3 | -47.5 | +
